# Reference: ChEMBL document CHEMBL2034924, “Optimization of a Potent, Orally Active S1P1 Agonist Containing a Quinolinone Core” (ACS Med Chem Lett, 2012)
# Key:
# [1] = biological target: T1, Sphingosine 1-phosphate receptor 1 (Homo sapiens, UniProt P21453); test: Agonist activity at human S1P1 receptor expressed in human U2OS cells co-expressing eGFP assessed as receptor internalization after 1 hr relative to 1-(4-(6-benzylbenzofuran-2-yl)-3-fluorobenzyl)azetidine-3-carboxylic acid; assay type: functional, cell-based
# T1 sequence (P21453 whole entry): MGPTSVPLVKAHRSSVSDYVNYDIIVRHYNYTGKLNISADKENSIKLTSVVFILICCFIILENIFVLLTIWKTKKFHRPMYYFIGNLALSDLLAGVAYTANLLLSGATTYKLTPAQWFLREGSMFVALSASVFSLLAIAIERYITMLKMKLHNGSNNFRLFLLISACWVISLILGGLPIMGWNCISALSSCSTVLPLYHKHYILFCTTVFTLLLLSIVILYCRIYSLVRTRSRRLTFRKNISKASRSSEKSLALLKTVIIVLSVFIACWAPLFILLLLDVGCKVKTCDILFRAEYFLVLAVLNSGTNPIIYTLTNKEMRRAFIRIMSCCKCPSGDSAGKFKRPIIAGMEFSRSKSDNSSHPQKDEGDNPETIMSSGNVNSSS
# [2] = biological target: T2, Sphingosine 1-phosphate receptor 3 (Homo sapiens, UniProt Q99500); test: Agonist activity at human S1P3 receptor expressed in CHO cells coexpressing Gq/i5 G-protein assessed as Ca2+ mobilization after 60 to 90 mins by FLIPR assay; assay type: functional, cell-based
# T2 sequence (Q99500 whole entry): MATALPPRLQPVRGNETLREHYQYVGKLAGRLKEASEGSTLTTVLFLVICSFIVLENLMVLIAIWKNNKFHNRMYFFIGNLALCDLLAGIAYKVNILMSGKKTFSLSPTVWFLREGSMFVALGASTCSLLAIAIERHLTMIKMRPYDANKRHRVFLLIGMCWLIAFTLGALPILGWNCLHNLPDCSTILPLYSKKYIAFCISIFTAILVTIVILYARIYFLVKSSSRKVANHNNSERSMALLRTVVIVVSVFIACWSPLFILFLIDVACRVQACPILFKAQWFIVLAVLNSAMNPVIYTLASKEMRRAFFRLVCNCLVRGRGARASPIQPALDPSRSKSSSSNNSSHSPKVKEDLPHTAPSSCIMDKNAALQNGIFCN
# Procedure, shortened: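 Ca2+ mobilization in CHO-K1 cells transfected with hS1P3/Gq/i5. EC50 is the molar concentration giving a half-maximal response.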
# [3] = biological target: T2, Sphingosine 1-phosphate receptor 3; test: Agonist activity at human S1P3 receptor expressed in CHO cells coexpressing Gq/i5 G-protein assessed as Ca2+ mobilization at 25 uM after 60 to 90 mins by FLIPR assay; assay type: functional, cell-based
# [4] = biological target: T1, Sphingosine 1-phosphate receptor 1; test: Agonist activity at human S1P1 receptor expressed in human U2OS cells co-expressing eGFP assessed as receptor internalization after 1 hr; assay type: functional, cell-based
# Procedure, shortened: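 U2OS cells expressing an hS1P1-GFP fusion protein; the read-out was receptor internalization. EC50 is the molar concentration giving a half-maximal response.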
# Rattus norvegicus [5] = test: AUC (0 to 24 hrs) in rat at 100 mg/kg, po; assay type: ADME, organism-based, Plasma; design: time < 24 hr, dose 100 mg/kg, route oral; conditions: in vivo
# [6] = AUC (0 to 24 hrs) in rat at 3 mg/kg, po; assay type: ADME, organism-based; design: time < 24 hr, dose 3 mg/kg, route oral; conditions: plasma
# [7] = Intrinsic clearance in rat liver microsomes at 1 uM after 30 mins; assay type: ADME, Microsome; conditions: read-out: CLH
# [8] = Apparent permeability of the compound across pig LLC-PK1 cells; assay type: ADME, cell-based, Sus scrofa
# Procedure, shortened: (§1)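 Parental porcine proximal tubule LLC-PK1 cell line. Apparent permeability was measured, and the efflux ratio was derived from it.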
# [9] = Efflux ratio of permeability in pig LLC-PK1 cells; assay type: ADME, cell-based, Sus scrofa; procedure, shortened: as §1
# [10] = Plasma protein binding in rat; assay type: ADME, cell-free; conditions: read-out: PPB (converted)
# Rattus norvegicus [11] = test: Lymphopenic activity in Lewis rat assessed as reduction in peripheral blood lymphocyte counts at 1 mg/kg, po measured 24 hrs post dosing relative to control; assay type: functional; design: scale not given: the % may be the effect or the level left
# Procedure, shortened: (§2)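 Female Lewis rats (N = 5/group) received a single oral dose of 1 mg/kg in 20% captisol, 1% HPMC, 1% pluronic F68, pH 2.1 with MSA. Peripheral lymphocyte count is given as percent-of-control reduction versus vehicle at 24 h. Total plasma drug concentration was measured at 24 h. Statistics used ANOVA/Dunnett versus vehicle.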
# [12] = Plasma concentration in Lewis rat at 1 mg/kg, po measured 24 hrs post dosing; assay type: ADME, organism-based; design: dose 1 mg/kg, route oral; conditions: Lewis, plasma; procedure, shortened: as §2
# [13] = Solubility of the compound in simulated intestinal fluid at pH 6.8 after 2 to 3 days by HPLC analysis; assay type: physicochemical
# [14] = AUC (0 to infinity) in Sprague-Dawley rat at 2 mg/kg, po; assay type: ADME, organism-based; design: time infinity, dose 2 mg/kg, route oral; conditions: plasma
# Procedure, shortened: (§3)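 Male Sprague-Dawley rats. IV doses were given in DMSO. Oral doses were given in 20% Captisol/1% Tween 80, pH 2, with MSA. Plasma was collected up to 48 h after dosing.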
# [15] = Oral bioavailability in nonhuman primates at 10 mg/kg; assay type: ADME, organism-based; conditions: in vivo
# Procedure, shortened: (§4)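 Pharmacokinetics in male nonhuman primates. IV vehicle was 40% hydroxypropyl β-cyclodextrin/60% water with MSA, pH 3. Oral vehicle was 1% HPMC/1% pluronic F68/20% HPBCD/78% water with MSA, pH 2.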
# Rattus norvegicus [16] = test: Lymphopenic activity in Lewis rat assessed as reduction in peripheral blood lymphocyte counts at 3 mg/kg, po measured 24 hrs post dosing relative to control; assay type: functional; design: scale not given: the % may be the effect or the level left
# Procedure, shortened: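 Female Lewis rats (N = 3/group) received a single oral dose in 20% captisol/1% HPMC/1% pluronic F68, pH 2, with MSA. Blood lymphocyte counts and plasma concentration were measured at 24 h, reported as mean ± SE. Comparison was versus vehicle by ANOVA/Dunnett, P < 0.05.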
# [17] = Mean residence time in C57BL/6 mouse at 1 mg/kg, iv; assay type: ADME, organism-based; design: dose 1 mg/kg, route intravenous; conditions: in vivo
# Procedure, shortened: (§5)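 Female C57BL/6 mice. IV dosing used 40% hydroxypropyl β-cyclodextrin/60% water. Oral dosing used 1% HPMC/1% pluronic F68/20% HPBCD/78% water with MSA, pH 2.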
# [18] = Clearance in Sprague-Dawley rat at 1 mg/kg, iv and 2 mg/kg, po; assay type: ADME, organism-based; conditions: in vivo; procedure, shortened: as §3
# [19] = Clearance in nonhuman primates at 4 mg/kg, iv and 10 mg/kg, po; assay type: ADME, organism-based; conditions: in vivo; procedure, shortened: as §4
# [20] = Volume of distribution at steady state in Sprague-Dawley rat at 1 mg/kg, iv; assay type: ADME, organism-based; design: dose 1 mg/kg, route intravenous; conditions: in vivo, read-out: Vdss; procedure, shortened: as §3
# [21] = Volume of distribution at steady state in nonhuman primates at 4 mg/kg, iv; assay type: ADME, organism-based; design: dose 4 mg/kg, route intravenous; conditions: in vivo, read-out: Vdss; procedure, shortened: as §4
# [22] = Half life in Sprague-Dawley rat at 100 mg/kg, po; assay type: ADME, organism-based; design: dose 100 mg/kg, route oral; conditions: in vivo; procedure, shortened: as §3
# [23] = AUC (0 to infinity) in C57BL/6 mouse at 3 mg/kg, po; assay type: ADME, organism-based; design: time infinity, dose 3 mg/kg, route oral; conditions: plasma; procedure, shortened: as §5
# [24] = Volume of distribution at steady state in C57BL/6 mouse at 1 mg/kg, iv; assay type: ADME, organism-based; design: dose 1 mg/kg, route intravenous; conditions: in vivo, read-out: Vdss; procedure, shortened: as §5
# [25] = Oral bioavailability in Sprague-Dawley rat at 100 mg/kg; assay type: ADME, organism-based; conditions: in vivo; procedure, shortened: as §3
# [26] = AUC (0 to infinity) in Sprague-Dawley rat at 100 mg/kg, po; assay type: ADME, organism-based; design: time infinity, dose 100 mg/kg, route oral; conditions: plasma; procedure, shortened: as §3
# [27] = Oral bioavailability in C57BL/6 mouse at 3 mg/kg; assay type: ADME, organism-based; conditions: in vivo; procedure, shortened: as §5
# [28] = Oral bioavailability in Sprague-Dawley rat at 2 mg/kg; assay type: ADME, organism-based; conditions: in vivo; procedure, shortened: as §3
# [29] = Mean residence time in Sprague-Dawley rat at 1 mg/kg, iv; assay type: ADME, organism-based; design: dose 1 mg/kg, route intravenous; conditions: in vivo; procedure, shortened: as §3
# [30] = Mean residence time in nonhuman primates at 4 mg/kg, iv; assay type: ADME, organism-based; design: dose 4 mg/kg, route intravenous; conditions: in vivo; procedure, shortened: as §4
# [31] = Clearance in C57BL/6 mouse at 1 mg/kg, iv and 3 mg/kg, po; assay type: ADME, organism-based; conditions: in vivo; procedure, shortened: as §5
# [32] = AUC (0 to infinity) in nonhuman primates at 10 mg/kg, po; assay type: ADME, organism-based; design: dose 10 mg/kg, route oral, time infinity; conditions: plasma; procedure, shortened: as §4
# [33] = Half life in Sprague-Dawley rat at 1 to 2 mg/kg, iv and po; assay type: ADME, organism-based; design: dose 1-2 mg/kg, route oral; conditions: in vivo; procedure, shortened: as §3
# [34] = biological target: T2, Sphingosine 1-phosphate receptor 3; test: Agonist activity at human S1P3 receptor expressed in CHO cells coexpressing Gq/i5 G-protein assessed as Ca2+ mobilization after 60 to 90 mins by FLIPR assay relative to 0.2 uM S1P
smiles,measurement,setting,value
Cn1cc(C(=O)Nc2ccc(-c3ccccc3)c(C(F)(F)F)c2)c(=O)c2ccc(NCCC(=O)O)cc21,Efficacy,[1],81%
same,EC50,[2],> 25000 nM
same,Activity,[3],< 10%
same,EC50,[4],150 nM
Cn1cc(C(=O)Nc2ccc(-c3ccccc3)c(C(F)(F)F)c2)c(=O)c2cc(CO)ccc21,Efficacy,[1],46%
same,EC50,[2],> 25000 nM
same,Activity,[3],< 10%
same,EC50,[4],700 nM
COc1ccncc1C(=O)NC(=O)Nc1ccc(-c2ccccc2)c(C(F)(F)F)c1,AUC,Rattus norvegicus [5],73 µM·h
same,AUC(0-t) at 24 h,[6],12 µM·h
Cn1cc(C(=O)Nc2ccc(-c3ccccc3)c(C(F)(F)F)c2)c(=O)c2ccc(CO)cc21,microsomal CLint at 1 µM,[7],< 14 µL/min/mg
same,Papp,[8],2.8 ×10⁻⁶ cm/s
same,efflux ratio,[9],1
same,Efficacy,[1],125%
same,EC50,[2],> 25000 nM
same,fraction unbound,[10],0.076
same,Activity,[3],< 10%
same,Activity,Rattus norvegicus [11],-44%
same,concentration at 24 h,[12],65 ng/mL
same,solubility,[13],27 µg/mL
same,EC50,[4],18 nM
Cn1cc(C(=O)Nc2ccc(-c3ccccc3)c(C(F)(F)F)c2)c(=O)c2cnc(CO)cc21,AUC(0-inf),[14],19 µM·h
same,bioavailability,[15],67%
same,Activity,Rattus norvegicus [16],88%
same,microsomal CLint at 1 µM,[7],< 14 µL/min/mg
same,Papp,[8],2.5 ×10⁻⁶ cm/s
same,efflux ratio,[9],1
same,MRT,[17],20 h
same,clearance,[18],5.17 mL/min/kg
same,Efficacy,[1],106%
same,clearance,[19],1.83 mL/min/kg
same,Vd,[20],5.8 L/kg
same,EC50,[2],> 25000 nM
same,Vd,[21],4.3 L/kg
same,fraction unbound,[10],0.083
same,Activity,[3],< 10%
same,half-life,[22],57 h
same,AUC(0-inf),[23],16 µM·h
same,Vd,[24],6 L/kg
same,bioavailability,[25],> 93%
same,Activity,Rattus norvegicus [11],-60%
same,concentration at 24 h,[12],84 ng/mL
same,AUC(0-inf),[26],1630 µM·h
same,bioavailability,[27],75%
same,bioavailability,[28],132%
same,MRT,[29],19 h
same,MRT,[30],40 h
same,clearance,[31],5.17 mL/min/kg
same,AUC(0-inf),[32],141 µM·h
same,half-life,[33],13 h
same,solubility,[13],> 200 µg/mL
same,EC50,[4],18 nM
Cn1cc(C(=O)Nc2ccc(-c3ccccc3)c(C(F)(F)F)c2)c(=O)c2ccc(CCCO)cc21,Efficacy,[1],118%
same,EC50,[2],> 25000 nM
same,Activity,[3],< 10%
same,EC50,[4],15 nM
Cn1cc(C(=O)Nc2ccc(-c3ccccc3)c(C(F)(F)F)c2)c(=O)c2cccc(CN)c21,Efficacy,[34],48%
same,Efficacy,[1],118%
same,EC50,[2],5600 nM
same,EC50,[4],81 nM
Cn1cc(C(=O)Nc2ccc(-c3ccccc3)c(C(F)(F)F)c2)c(=O)c2cnc(CCC(=O)O)cc21,Efficacy,[34],49%
same,Efficacy,[1],88%
same,EC50,[2],1300 nM
same,EC50,[4],38 nM
Cn1cc(C(=O)Nc2ccc(-c3ccccc3)c(C(F)(F)F)c2)c(=O)c2ccc(CC(=O)O)cc21,Efficacy,[34],28%
same,Efficacy,[1],138%
same,EC50,[2],1600 nM
same,EC50,[4],180 nM
